An excerpt weighted towards active compounds, which were near 2.1% of everything screened.
ZTA DNA inh: counter-screen for EBNA-1 inhibitors: inhibitors of Epstein-Barr virus ZTA; inhibition, % at 11 µM; actives 0.15% (n = 320,000); ZTA-DNA binding, fluorescence polarization; AID 2234; in the data active means inhibition above about 33%
eIF4H inh: inhibitors of RNA binding by human eIF4H. eIF4H fluorescence polarization binding assay. Q15056. actives 0.94% (n = 290,000). inhibition, % at 35 µM. AID 2012;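 further: calls also rest on retests at 20 µM and on dose response follow-up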
MLLE-PAM2 inh: inhibitors of microRNA-mediated deadenylation, human PABP1 MLLE binding. P11940. GST-MLLE / FITC-PAM2 fluorescence polarization. actives 0.36% (n = 360,000). inhibition, % at 20 µM; in the data active means inhibition above about 35%, passing the limit was not always enough;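 further: plate controls were DMSO wells with GST-MLLE for no effect and wells lacking GST-MLLE protein for full effect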
Target sequence (P11940 whole entry, looked up): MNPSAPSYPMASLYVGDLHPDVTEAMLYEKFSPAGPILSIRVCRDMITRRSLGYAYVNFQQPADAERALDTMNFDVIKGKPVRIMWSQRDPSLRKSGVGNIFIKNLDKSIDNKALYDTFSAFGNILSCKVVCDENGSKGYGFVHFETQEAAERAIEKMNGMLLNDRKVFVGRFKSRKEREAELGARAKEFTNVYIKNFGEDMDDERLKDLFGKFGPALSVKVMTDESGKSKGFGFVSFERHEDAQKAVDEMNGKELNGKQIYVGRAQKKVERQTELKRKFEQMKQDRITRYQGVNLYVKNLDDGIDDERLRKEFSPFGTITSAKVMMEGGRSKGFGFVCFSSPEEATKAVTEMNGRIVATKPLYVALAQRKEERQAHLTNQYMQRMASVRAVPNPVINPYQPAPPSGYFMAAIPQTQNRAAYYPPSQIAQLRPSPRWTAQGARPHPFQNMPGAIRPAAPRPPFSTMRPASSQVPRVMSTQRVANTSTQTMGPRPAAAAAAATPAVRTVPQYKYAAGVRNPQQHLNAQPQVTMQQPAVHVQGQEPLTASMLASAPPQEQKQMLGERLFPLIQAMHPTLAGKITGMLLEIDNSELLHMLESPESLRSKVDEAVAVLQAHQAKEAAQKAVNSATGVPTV
PABP FP inh: blocks human PABP binding to poly(A) RNA | P11940 | fluorescence polarization | inhibition, % at 35 µM | actives 1% (n = 290,000) | AID 2014;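 further: calls also rest on retests at 20 µM and on dose response follow-up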
EBNA-1 inh: blocks EBNA-1 binding to DNA; actives 0.34% (n = 300,000); EBNA-1 DNA binding, fluorescence polarization; inhibition, % at 14.8 µM; in the data active means inhibition above about 28%
HCV NS3 hel inh: inhibitors of Hepatitis C virus NS3 helicase. NS3 helicase DNA unwinding, Cy5 molecular beacon fluorescence. inhibition, % at 10.9 µM. actives 0.56% (n = 290,000);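 active means inhibition above the mean of all tested compounds plus 3 SD, set per campaign, cut at about 35% in these data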;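 further: 0% = DMSO wells and 100% = thioflavine S control wells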
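assay system = NS3 helicase fragment of HCV | buffer or medium = MOPS pH 6.5, MgCl2, DTT, Tween20, BSA | timing = 60 min unwinding reaction at 25 °C after ATP addition | signal = Cy5 beacon fluorescence read at start and 1 h | read-out basis = % inhibition of unwinding | control set = low DMSO, high thioflavine S at 110 µM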
NS3 helicase cf: HCV NS3 helicase inhibition, confirmation assay; NS3 helicase DNA unwinding, Cy5 molecular beacon fluorescence; shares compounds with HCV NS3 hel inh; AID 1943; actives 31% (n = 1,600); inhibition, % at 10.9 µM;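 active means inhibition above the mean of all tested compounds plus 3 SD, cutoff set per campaign, cut at about 36% in these data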
DNA FID counter: counter-screen for HCV NS3 helicase inhibitors: DNA intercalator displacement | shares compounds with HCV NS3 hel inh | DNA fluorescent intercalator displacement, fluorescence | inhibition, % at 7.9 µM | actives 4% (n = 1,600) | AID 1945; in the data active means inhibition above about 37%;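 further: 0% = vehicle and 100% = reference compound; higher means more displacement of ethidium bromide from the DNA hairpin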
An asterisk follows results filed as active; u = inconclusive; x = no result given; + = active, no number. Unless noted, how the calls were made is not given here.

SMILES | ZTA DNA inh | eIF4H inh | MLLE-PAM2 inh | PABP FP inh | EBNA-1 inh | HCV NS3 hel inh | NS3 helicase cf | DNA FID counter
COc1ccc(C(=O)C[n+]2ccccc2C)cc1 | 8 | 1 | -3 | -2 | 3 | -4 | x | x
O=C1/C(=C\c2ccc(O)c(O)c2)SC(=S)N1Cc1ccccc1 | x | 3 | -125 | -5 | x | 69* | 59* | 52*
Cc1cccc(/N=C/c2sc3ccccc3c2O)n1 | 19 | 92 | 14 | 72 | 9 | 9 | x | x
CCn1cc(C(=O)NCC(OC)OC)c(=O)c2cc(S(=O)(=O)N(C)C3CCCCC3)ccc21 | -8 | -2 | -9 | 14 | -23 | 1 | x | x
CCN(CC)c1ccc2nc3ccccc3[n+](CC)c2c1 | + | 39 | -113 | 72* | 174* | 57* | 99* | 51*
NCCS | -2 | -4 | 22 | 11 | 8 | -3 | x | x
CC1=C(C)Cc2c(OC(=O)c3ccccc3)ccc(OC(=O)c3ccccc3)c2C1 | -9 | -2 | x | 6 | -12 | 17 | -11 | 1
COc1cc(/C=C(\C#N)C(=O)Nc2ccc(C(=O)O)cc2)ccc1OC(=O)c1cccc(F)c1 | -19 | 6 | -8 | 1 | 7 | 47* | 63* | -24
CN(C)CCCNCCCNC(=O)/C=N/O | 3 | 6 | -7 | 12 | 15 | 15 | x | x
O=C(O)CCC(=O)N1N=C(c2c(-c3ccccc3)c3cc(Cl)ccc3[nH]c2=O)CC1c1cccs1 (configuration not stated) | 6 | 2 | -4 | -7 | 8 | 37* | 90* | -9
Cc1ccc(NC(=O)CSc2nc(O)cc(=O)n2-c2ccc(C)cc2)cc1 | -16 | x | 10 | x | -4 | 48* | 36* | -18
CC(=O)OCCCNc1cc(SCc2ccco2)c2nonc2c1[N+](=O)[O-] | -25 | 94 | 34 | -1 | 9 | 41* | 31 | 27
COc1cc(/C=C2/C(=O)NN(c3ccc(C)c(Cl)c3)C2=O)cc([N+](=O)[O-])c1O | x | -3 | -55 | 13 | x | 37* | 68* | -2
CC(=O)NCC(c1cccs1)S(=O)(=O)c1ccc(F)cc1 (configuration not stated) | -32 | x | 1 | x | -2 | 7 | x | x
CCCNC(=O)c1cc(C2CCCCN2S(C)(=O)=O)on1 (configuration not stated) | x | x | 7 | x | x | x | x | x
O=C(O)CCCN1C(=O)/C(=C/C=C/c2ccco2)SC1=S | 88* | 98* | 6 | 92* | 45* | 73* | 76* | 4
Cc1ccc(N2C(=O)CC(N(O)C3CC(=O)N(c4ccc(C)cc4)C3=O)C2=O)cc1 (configuration not stated) | 12 | -9 | 22 | -5 | 4 | 38* | -14 | -12
Cc1ccc2[nH]c3c(=O)n(Cc4ccncc4)cnc3c2c1 | -8 | -14 | 10 | -9 | -5 | -1 | x | x
Oc1ccc(N=Nc2cccc(C(F)(F)F)c2)cc1C=Nc1ccc(N2CCOCC2)cc1 | -3 | -9 | 9 | 6 | -1 | 45* | 1 | 39*
Fc1cccc(-n2c(-c3cccs3)nc3nc4ccccc4nc32)c1 | 26 | 9 | x | 0 | -5 | 2 | x | x
OC1(c2ccc(Cl)cc2)CN(c2ccccc2)C2=[N+]1CCS2 (configuration not stated) | -17 | -10 | 37 | -12 | 0 | 8 | x | x
CCC(=Nc1ccc(N)cc1)C1=C(O)C(C(=O)OC)C(C)(C)CC1=O (configuration not stated) | 13 | 103* | 17 | 115* | 1 | 47* | -16 | -12
COc1ccc(C(=O)[C@H]2[C@H]3C(=O)N(c4ccc(C)cc4)C(=O)[C@H]3C3C=CC=NN32)cc1 (some centres not stated) | 6 | -4 | -1 | 9 | 5 | 60* | -16 | -19
CCCCC1CCC(C(=O)N(C)CC(=O)Nc2cccc(OC)c2)CC1 (configuration not stated) | 8 | x | 12 | x | x | x | x | x
O=C1NC(=Nc2ccccc2)S/C1=C\C=C\c1ccco1 | 20 | 80 | -53 | -6 | 15 | 44* | 3 | -2
SMILES | ZTA DNA inh | eIF4H inh | MLLE-PAM2 inh | PABP FP inh | EBNA-1 inh | HCV NS3 hel inh | NS3 helicase cf | DNA FID counter
Cc1ccc(S(=O)(=O)NCCCCCC(=O)NCCc2ccccc2)cc1 | -25 | -4 | -10 | -8 | -15 | 43* | -11 | -28
Cc1cc(C)n(/N=C/c2ccccc2)c(=O)c1C#N | 0 | 3 | 4 | 6 | 3 | 0 | x | x
CN(C)c1ccc(/C=C/c2ccc3c4ccccc4ccc3[n+]2-c2ccccc2)cc1 | x | 13 | -107 | -3 | x | 63* | 91* | 101*
CC(=O)CSc1ncnc2scc(-c3ccc(F)cc3)c12 | 13 | -5 | -1 | -8 | 0 | -9 | x | x
O=C(N/N=C/c1ccc[nH]1)c1cc2ccccc2cc1O | 3 | 76* | -15 | 28 | -16 | 41* | -14 | 5
CCOC(=O)C1(C)CCN1C(=O)c1ccc(C(C)(C)C)cc1 (configuration not stated) | x | x | -7 | x | x | x | x | x
O=C(/C=C/c1ccc(-c2ccccc2)o1)c1ccccc1 | 2 | 49 | 9 | 2 | 11 | 47* | -19 | 1
O=C(Cc1ccc(Br)cc1)N1CCN(C(=O)c2ccco2)CC1 | 5 | 0 | 4 | 6 | -3 | 38* | -4 | -3
CC(C)c1ccc(NC(=O)c2ccccc2NC(=O)C2CC=CCC2C(=O)O)cc1 (configuration not stated) | x | 2 | -10 | 0 | x | 13 | x | x
Cc1ccc(-n2ncc(C#N)c2/N=C/N2CCCCCC2)cc1 | 6 | -2 | -5 | 1 | -1 | 101* | 1 | -38
O=C(Nc1cc(-c2ccccc2)sc1C(=O)O)c1cccc(F)c1 | x | -12 | -6 | 9 | x | 39* | 46* | 18

Source: PubChem
